Assay [1] can be described thus: Inhibition of full length recombinant Plasmodium vivax SUB1 expressed in Drosophila S2 cells using Dabsyl-KLVGADDV-SLA-EDANS as substrate measured every 2 mins for 1 hr by FRET assay.
The test system of another assay is Plasmodium falciparum. Description: Antiparasitic activity against Plasmodium falciparum infected in human Erythrocyte assessed as inhibition of merozoite egress from human Erythrocyte at 100 uM measured for 8 hrs by flow cytometry analysis relative to control. In kind it is functional. Summed up:
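P. falciparum cultured in human RBCs, RPMI 1640 with 25 mM HEPES, 2.5% Albumax II, 100 μM hypoxanthine, 37 °C, 5% O2/5% CO2. Sorbitol-synchronized, plasmion-enriched late schizonts at 2% hematocrit, 1% parasitemia exposed to compound for 8 h. Fixed in glutaraldehyde, permeabilized, RNase-treated, stained with YOYO-1. Ring parasitemia by flow cytometry (100,000 events) vs DMSO. Triplicate; IC50 from 16 concentrations, 180 to 0.8 μM.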

Active and inactive are the calls of the source. The calls are words filed in the database; no cut-off is given here. Numbered stars: 1 amine (or outer) side, 2 acyl side, 3 side chain; on linkers, the order of the positions; unused ones are H or OH. Square brackets hold non-standard residues; d marks the D form. Peptide text beside a SMILES is read from it. * marks the point of attachment. Ala(1H-tetrazol-5-yl) = N[C@@H](Cc1nnn[nH]1)C(=O)O; Abu(4,4,4-F3) = N[C@@H](CC(F)(F)F)C(=O)O; Gly(cPent) = N[C@H](C(=O)O)C1CCCC1; X1 = C[C@H](N[*:1])C(=O)C(=O)[*:2]; Nva(3-Et) = CCC(CC)[C@H](N)C(=O)O; Pyrazinecarbonyl = O=C(c1cnccn1)*; tBuAla = CC(C)(C)C[C@H](N)C(=O)O; NMeL = CN[C@@H](CC(C)C)C(=O)O; αMeL = CC(C)C[C@](C)(N)C(=O)O; Phg = N[C@H](C(=O)O)c1ccccc1; Tle = CC(C)(C)[C@H](N)C(=O)O; hSer = N[C@@H](CCO)C(=O)O; Dab = NCC[C@H](N)C(=O)O; Abu = CC[C@H](N)C(=O)O; Dap = NC[C@H](N)C(=O)O; Aib = CC(C)(N)C(=O)O; Dha = C=C(N)C(=O)O; Sar = CNCC(=O)O; OAll = C=CCO* Some results are limits rather than exact numbers.

Regarding `C=CCOC(=O)CC[C@H](NC(=O)[C@H](CC(=O)O)NC(=O)C(=O)[C@H](C)NC(=O)CN(C)C(=O)[C@@H](NC(=O)[C@@H](NC(C)=O)C1CCCC1)[C@@H](C)O)C(N)=O` (Ac-[Gly(cPent)]T[Sar][X1]DE(OAll)-NH2), the half-maximal inhibitory concentration (IC50) in assay [1] turned out to be 4700 nM. In the case of `C=CCOC(=O)CC[C@H](NC(=O)[C@H](CC(=O)O)NC(=O)C(=O)[C@H](C)NC(=O)[C@H](C)NC(=O)[C@](C)(CC(C)C)NC(=O)[C@@H](NC(C)=O)C1CCCC1)C(N)=O` (Ac-[Gly(cPent)][αMeL]A[X1]DE(OAll)-NH2), the IC50 in assay [1] was 5670 nM. Moreover, the inhibition result with Plasmodium falciparum is “inactive”. Taken in the same sequence, the figures for `C=CCOC(=O)CC[C@H](NC(=O)[C@H](CC(=O)O)NC(=O)C(=O)[C@H](C)NC(=O)C(C)(C)NC(=O)[C@@H](NC(=O)[C@@H](NC(C)=O)C1CCCC1)[C@@H](C)O)C(N)=O` (Ac-[Gly(cPent)]T[Aib][X1]DE(OAll)-NH2) were over 100000 nM and “inactive”. For the compound `C=CCOC(=O)CC[C@H](NC(=O)[C@H](CO)NC(=O)C(=O)[C@H](C)NC(=O)[C@H](C)NC(=O)[C@@H](NC(=O)[C@@H](NC(C)=O)[C@@H](C)CC)[C@@H](C)O)C(N)=O` (Ac-ITA[X1]SE(OAll)-NH2), the concentration for half-maximal inhibition (IC50) in assay [1] was determined as 41800 nM. Still for that read-out and setting: to `C=CCOC(=O)CC[C@H](NC(=O)[C@H](CC(=O)O)NC(=O)C(=O)[C@H](C)NC(=O)[C@H](C)NC(=O)[C@H](CC(C)C)N(C)C(=O)[C@@H](NC(C)=O)C1CCCC1)C(N)=O` (Ac-[Gly(cPent)][NMeL]A[X1]DE(OAll)-NH2) belongs 13200 nM. In the case of `C=CCOC(=O)CC[C@H](NC(=O)[C@H](CC(=O)O)NC(=O)C(=O)[C@H](CNC(C)=O)NC(=O)[C@H](C)NC(=O)[C@@H](NC(=O)[C@@H](NC(C)=O)C1CCCC1)[C@@H](C)O)C(N)=O`, the IC50 in assay [1] was 2390 nM. Also, the inhibition result with Plasmodium falciparum was “inactive”. As to `C=CCOC(=O)CC[C@H](NC(=O)[C@H](CCC(=O)O)NC(=O)C(=O)[C@H](C)NC(=O)[C@H](C)NC(=O)[C@@H](NC(=O)[C@@H](NC(C)=O)[C@@H](C)CC)[C@@H](C)O)C(N)=O` (Ac-ITA[X1]EE(OAll)-NH2), in assay [1], the IC50 worked out at 2900 nM. Consider `C=CCOC(=O)CC[C@H](NC(=O)[C@H](CC(=O)O)NC(=O)C(=O)[C@H](C)NC(=O)[C@H](C)NC(=O)[C@@H](NC(=O)[C@@H](NC(C)=O)c1ccccc1)[C@@H](C)O)C(N)=O` (Ac-[Phg]TA[X1]DE(OAll)-NH2), for which the IC50 in assay [1] turned out to be 220 nM. For the same compound, the inhibition at 100 µM in the assay on Plasmodium falciparum came out at 9%. On the same counts, the results for `C=CCOC(=O)CC[C@H](NC(=O)[C@H](CC(=O)O)NC(=O)C(=O)[C@H](C)NC(=O)[C@H](C)NC(=O)[C@H](Cc1c[nH]c2ccccc12)NC(=O)[C@@H](NC(C)=O)[C@@H](C)CC)C(N)=O` (Ac-IWA[X1]DE(OAll)-NH2) are 240 nM and 5%.

Take `C=CCOC(=O)CC[C@H](NC(=O)[C@H](CC(=O)O)NC(=O)C(=O)[C@H](C)NC(=O)[C@@H](C)NC(=O)[C@@H](NC(=O)[C@@H](NC(C)=O)C1CCCC1)[C@@H](C)O)C(N)=O`: in the assay on Plasmodium falciparum, the inhibition entry was “inactive”. For `C=CCOC(=O)CC[C@H](NC(=O)[C@H](CC(=O)O)NC(=O)C(=O)[C@H](C)NC(=O)[C@H](CN)NC(=O)[C@@H](NC(=O)[C@@H](NC(C)=O)[C@@H](C)CC)[C@@H](C)O)C(N)=O` (Ac-IT[Dap][X1]DE(OAll)-NH2), in assay [1], the concentration for half-maximal inhibition (IC50) turned out to be 13200 nM. For `C=CCOC(=O)CC[C@H](NC(=O)[C@H](CC(=O)O)NC(=O)C(=O)[C@H](C)NC(=O)[C@H](C)NC(=O)[C@H](C)NC(=O)[C@@H](NC(C)=O)C1CCCC1)C(N)=O` (Ac-[Gly(cPent)]AA[X1]DE(OAll)-NH2), the IC50 in assay [1] was found to be 58400 nM. Moreover, the inhibition result in the assay on Plasmodium falciparum was “inactive”. Take `C=CCOC(=O)CC[C@H](NC(=O)[C@H](CC(=O)O)NC(=O)C(=O)[C@H](C)NC(=O)[C@H](C)NC(=O)[C@@H](NC(=O)[C@@H](NC(C)=O)C(C)(C)C)[C@@H](C)O)C(N)=O` (Ac-[Tle]TA[X1]DE(OAll)-NH2): the half-inhibitory concentration (IC50) in assay [1] stood at 210 nM. In the assay with Plasmodium falciparum, the inhibition at 100 µM was determined as 4%. Regarding `C=CCOC(=O)CC[C@H](NC(=O)[C@H](CC(=O)O)NC(=O)C(=O)[C@H](C)NC(=O)CNC(=O)[C@@H](NC(=O)[C@@H](NC(C)=O)[C@@H](C)CC)[C@@H](C)O)C(N)=O` (Ac-ITG[X1]DE(OAll)-NH2), in assay [1], the 50% inhibitory concentration (IC50) was determined as 1280 nM. As for `C=CCOC(=O)CC[C@H](NC(=O)[C@H](CC(N)=O)NC(=O)C(=O)[C@H](C)NC(=O)[C@H](C)NC(=O)[C@@H](NC(=O)[C@@H](NC(C)=O)[C@@H](C)CC)[C@@H](C)O)C(N)=O` (Ac-ITA[X1]NE(OAll)-NH2), in assay [1], the half-inhibitory concentration (IC50) was 5230 nM. Further, the inhibition at 100 µM with Plasmodium falciparum amounted to 31%.

Consider `CC[C@H](C)[C@H](NC(C)=O)C(=O)N[C@H](C(=O)N[C@@H](C)C(=O)N[C@@H](C)C(=O)C(=O)N[C@@H](Cc1nnn[nH]1)C(N)=O)[C@@H](C)O` (Ac-ITA[X1][Ala(1H-tetrazol-5-yl)]-NH2), for which, in assay [1], the IC50 was determined as 1770 nM. In the assay with Plasmodium falciparum, the inhibition result is “inactive”. On to `C=CCOC(=O)CC[C@H](NC(=O)[C@H](CC(=O)O)NC(=O)C(=O)[C@H](C)NC(=O)[C@H](C)NC(=O)[C@@H](NC(=O)[C@H](CC(C)(C)C)NC(C)=O)[C@@H](C)O)C(N)=O` (Ac-[tBuAla]TA[X1]DE(OAll)-NH2), for which the 50% inhibitory concentration (IC50) in assay [1] is 390 nM. Moreover, the inhibition result with Plasmodium falciparum is “inactive”. `C=CCOC(=O)CC[C@H](NC(=O)[C@H](CC(=O)O)NC(=O)C(=O)[C@H](C)NC(=O)[C@H](C)NC(=O)[C@H](CCNC(=O)c1cnccn1)NC(=O)[C@@H](NC(C)=O)[C@@H](C)CC)C(N)=O` (Ac-I[Dab](Pyrazinecarbonyl)A[X1]DE(OAll)-NH2): the IC50 in assay [1] worked out at 390 nM. In the assay with Plasmodium falciparum, the inhibition at 100 µM came to 10%.

On to `C=CCOC(=O)CC[C@H](NC(=O)[C@H](CC(=O)O)NC(=O)C(=O)[C@H](C)NC(=O)[C@H](C)NC(=O)[C@@H](NC(=O)[C@@H](NC(C)=O)C(CC)CC)[C@@H](C)O)C(N)=O` (Ac-[Nva(3-Et)]TA[X1]DE(OAll)-NH2), for which, in assay [1], the concentration for half-maximal inhibition (IC50) was 460 nM. Further, in the assay with Plasmodium falciparum, the inhibition at 100 µM is 8%. With `C=CCOC(=O)CC[C@H](NC(=O)[C@H](CC(=O)O)NC(=O)C(=O)[C@H](C)NC(=O)C(=C)NC(=O)[C@@H](NC(=O)[C@@H](NC(C)=O)[C@@H](C)CC)[C@@H](C)O)C(N)=O` (Ac-IT[Dha][X1]DE(OAll)-NH2), in assay [1], the IC50 is 330 nM. Moreover, in the assay on Plasmodium falciparum, the inhibition result was “inactive”.

For the compound `C=CCOC(=O)CC[C@H](NC(=O)[C@H](CC(=O)O)NC(=O)C(=O)[C@H](C)NC(=O)[C@H](CC)NC(=O)[C@@H](NC(=O)[C@@H](NC(C)=O)[C@@H](C)CC)[C@@H](C)O)C(N)=O` (Ac-IT[Abu][X1]DE(OAll)-NH2), the IC50 in assay [1] came to 350 nM. Still for that read-out and setting: to `C=CCOC(=O)CC[C@H](NC(=O)[C@H](CCO)NC(=O)C(=O)[C@H](C)NC(=O)[C@H](C)NC(=O)[C@@H](NC(=O)[C@@H](NC(C)=O)[C@@H](C)CC)[C@@H](C)O)C(N)=O` (Ac-ITA[X1][hSer]E(OAll)-NH2) belongs 38800 nM; to `C=CCOC(=O)CC[C@H](NC(=O)[C@H](CC(=O)O)NC(=O)C(=O)[C@H](C)NC(=O)[C@H](CC(F)(F)F)NC(=O)[C@@H](NC(=O)[C@@H](NC(C)=O)[C@@H](C)CC)[C@@H](C)O)C(N)=O` (Ac-IT[Abu(4,4,4-F3)][X1]DE(OAll)-NH2), 3600 nM; to `C=CCOC(=O)CC[C@H](NC(=O)[C@H](CC(=O)O)NC(=O)C(=O)[C@H](CNC(C)=O)NC(=O)[C@H](C)NC(=O)[C@@H](NC(=O)[C@@H](NC(C)=O)[C@@H](C)CC)[C@@H](C)O)C(N)=O`, 23100 nM.

(Values after ChEMBL document CHEMBL5512639, “Insights from structure-activity relationships and the binding mode of peptidic α-ketoamide inhibitors of the malaria drug target subtilisin-like SUB1” (Eur J Med Chem, 2024).)
